Assay results reported in ChEMBL document CHEMBL4732226, “Discovery of a potent G-protein-coupled receptor 119 agonist for the treatment of type 2 diabetes” (Bioorg Med Chem, 2021).

Columns and labels:
[1] = Toxicity in male Wistar rat assessed as albumin level at 100 mg/kg, po after 28 days (reference value: 3.56 +/- 0.08 g.dl); assay type: organism-based; conditions: in vivo, 672 h, time 28 day
[2] = Toxicity in female Wistar rat assessed as ALT level at 100 mg/kg, po after 28 days (reference value: 21.28 +/- 2.31 U/L); assay type: organism-based; conditions: in vivo, 672 h, time 28 day
[3] = Toxicity in female Wistar rat assessed as albumin level at 100 mg/kg, po after 28 days (reference value: 3.57 +/- 0.14 g.dl); assay type: organism-based; conditions: in vivo, 672 h, time 28 day
[4] = Toxicity in male Wistar rat assessed as ratio of brain to body weight at 100 mg/kg, po after 28 days (reference value: 0.766 +/- 0.038); assay type: organism-based; conditions: in vivo, 672 h, time 28 day
[5] = Toxicity in female Wistar rat assessed as creatinine level at 100 mg/kg, po after 28 days (reference value: 0.6 +/- 0.04 mg/dl); assay type: organism-based; conditions: in vivo, 672 h, time 28 day
[6] = Toxicity in female Wistar rat assessed as ratio of adrenals to body weight at 200 mg/kg, po after 28 days (reference value: 0.045 +/- 0.007); assay type: organism-based; conditions: in vivo, 672 h, time 28 day
[7] = Toxicity in female Wistar rat assessed as ALP level at 200 mg/kg, po after 28 days (reference value: 100.14 +/- 21.98 U/L); assay type: organism-based; conditions: in vivo, 672 h, time 28 day
[8] = Toxicity in male Wistar rat assessed as ALP level at 100 mg/kg, po after 28 days (reference value: 174.77 +/- 25.42 U/L); assay type: organism-based; conditions: in vivo, 672 h, time 28 day
[9] = Toxicity in male Wistar rat assessed as ratio of thymus to body weight at 100 mg/kg, po after 28 days (reference value: 0.148 +/- 0.023); assay type: organism-based; conditions: in vivo, 672 h, time 28 day
[10] = Toxicity in male Wistar rat assessed as ratio of spleen to body weight at 200 mg/kg, po after 28 days (reference value: 0.206 +/- 0.026); assay type: organism-based; conditions: in vivo, 672 h, time 28 day
[11] = Toxicity in female Wistar rat assessed as ratio of spleen to body weight at 200 mg/kg, po after 28 days (reference value: 0.244 +/- 0.032); assay type: organism-based; conditions: in vivo, 672 h, time 28 day
[12] = Toxicity in male Wistar rat assessed as urea level at 200 mg/kg, po after 28 days (reference value: 58.14 +/- 9.13 mg/dl); assay type: organism-based; conditions: in vivo, 672 h, time 28 day
[13] = Toxicity in female Wistar rat assessed as ALP level at 100 mg/kg, po after 28 days (reference value: 100.14 +/- 21.98 U/L); assay type: organism-based; conditions: in vivo, 672 h, time 28 day
[14] = Elimination rate constant in Wistar rat at 10 mg/kg, po up to 24 hrs; assay type: ADME, organism-based; conditions: in vivo
In short: (§1)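 Single oral dose at 10 mg/kg given to male Wistar rats and to Beagle dogs; bioavailability also determined in both species.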

[15] = Toxicity in male Wistar rat assessed as ALT level at 200 mg/kg, po after 28 days (reference value: 30.47 +/- 2.63 U/L); assay type: organism-based; conditions: in vivo, 672 h, time 28 day
[16] = Toxicity in male Wistar rat assessed as glucose level at 100 mg/kg, po after 28 days (reference value: 89.02 +/- 13.41 mg/dl); assay type: organism-based; conditions: in vivo, 672 h, time 28 day
[17] = Toxicity in female Wistar rat assessed as ratio of heart to body weight at 100 mg/kg, po after 28 days (reference value: 0.38 +/- 0.037); assay type: organism-based; conditions: in vivo, 672 h, time 28 day
[18] = Toxicity in female Wistar rat assessed as ratio of brain to body weight at 100 mg/kg, po after 28 days (reference value: 1.1 +/- 0.078); assay type: organism-based; conditions: in vivo, 672 h, time 28 day
[19] = Toxicity in male Wistar rat assessed as ratio of brain to body weight at 400 mg/kg, po after 28 days (reference value: 0.766 +/- 0.038); assay type: organism-based; conditions: in vivo, 672 h, time 28 day
[20] = Toxicity in female Wistar rat assessed as albumin level at 400 mg/kg, po after 28 days (reference value: 3.57 +/- 0.14 g.dl); assay type: organism-based; conditions: in vivo, 672 h, time 28 day
[21] = Toxicity in female Wistar rat assessed as ALP level at 400 mg/kg, po after 28 days (reference value: 100.14 +/- 21.98 U/L); assay type: organism-based; conditions: in vivo, 672 h, time 28 day
[22] = Cmax in Sprague-Dawley rat at 25 mg/kg, po up to 24 hrs; assay type: ADME, organism-based; parameters: route oral, dose 25 mg/kg, time <=24; conditions: in vivo
In short: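 Male SD rats fasted overnight, water ad libitum, fed 4 h after dosing. Single oral gavage of 25 mg/kg as a homogeneous suspension in 0.5% Tween 80 in 0.5% Na-CMC. Blood drawn into Na-heparin tubes at 0.25, 0.5, 1, 2, 4, 6, 8 and 24 h; plasma stored at -70°C. Parameters by non-compartmental analysis, with C0 taken as zero and BLQ samples set to zero.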

[23] = Toxicity in male Wistar rat assessed as globulin level at 400 mg/kg, po after 28 days (reference value: 2.62 +/- 0.12 g/dl); assay type: organism-based; conditions: in vivo, 672 h, time 28 day
[24] = AUC(0 to t) in Wistar rat at 10 mg/kg, po up to 24 hrs; assay type: ADME, organism-based; parameters: route oral, dose 10 mg/kg, time <=24; conditions: in vivo; in short: as §1
[25] = Toxicity in female Wistar rat assessed as ratio of kidney to body weight at 400 mg/kg, po after 28 days (reference value: 0.801 +/- 0.071); assay type: organism-based; conditions: in vivo, 672 h, time 28 day
[26] = Toxicity in male Wistar rat assessed as ratio of liver to body weight at 200 mg/kg, po after 28 days (reference value: 3.142 +/- 0.231); assay type: organism-based; conditions: in vivo, 672 h, time 28 day
[27] = Toxicity in female Wistar rat assessed as ratio of brain to body weight at 400 mg/kg, po after 28 days (reference value: 1.1 +/- 0.078); assay type: organism-based; conditions: in vivo, 672 h, time 28 day
[28] = Toxicity in female Wistar rat assessed as ratio of brain to body weight at 200 mg/kg, po after 28 days (reference value: 1.1 +/- 0.078); assay type: organism-based; conditions: in vivo, 672 h, time 28 day
[29] = Toxicity in male Wistar rat assessed as ratio of heart to body weight at 100 mg/kg, po after 28 days (reference value: 0.333 +/- 0.036); assay type: organism-based; conditions: in vivo, 672 h, time 28 day
[30] = Toxicity in male Wistar rat assessed as urea level at 400 mg/kg, po after 28 days (reference value: 58.14 +/- 9.13 mg/dl); assay type: organism-based; conditions: in vivo, 672 h, time 28 day
[31] = Toxicity in male Wistar rat assessed as glucose level at 200 mg/kg, po after 28 days (reference value: 89.02 +/- 13.41 mg/dl); assay type: organism-based; conditions: in vivo, 672 h, time 28 day
[32] = Toxicity in male Wistar rat assessed as ratio of heart to body weight at 200 mg/kg, po after 28 days (reference value: 0.333 +/- 0.036); assay type: organism-based; conditions: in vivo, 672 h, time 28 day
[33] = Toxicity in male Wistar rat assessed as ALT level at 400 mg/kg, po after 28 days (reference value: 30.47 +/- 2.63 U/L); assay type: organism-based; conditions: in vivo, 672 h, time 28 day
[34] = Toxicity in female Wistar rat assessed as urea level at 100 mg/kg, po after 28 days (reference value: 48.09 +/- 5.3 mg/dl); assay type: organism-based; conditions: in vivo, 672 h, time 28 day
[35] = Toxicity in female Wistar rat assessed as albumin level at 200 mg/kg, po after 28 days (reference value: 3.57 +/- 0.14 g.dl); assay type: organism-based; conditions: in vivo, 672 h, time 28 day
[36] = Toxicity in male Wistar rat assessed as globulin level at 200 mg/kg, po after 28 days (reference value: 2.62 +/- 0.12 g/dl); assay type: organism-based; conditions: in vivo, 672 h, time 28 day

## Cc1c(Oc2cccc(/C=C3\SC(=O)NC3=O)c2)ncnc1OC1CCN(C(=O)OC(C)(C)C)CC1
[1]
  Activity: 3.47 g/dL
[2]
  Activity: 22.37 U/L
[3]
  Activity: 3.59 g/dL
[4]
  Ratio: 0.83
[5]
  Activity: 0.63 mg/dL
[6]
  Ratio: 0.044
[7]
  Activity: 91.73 U/L
[8]
  Activity: 152.22 U/L
[9]
  Ratio: 0.167
[10]
  Ratio: 0.22
[11]
  Ratio: 0.242
[12]
  Activity: 55.62 mg/dL
[13]
  Activity: 103.72 U/L
[14]
  k el at 24 h: 1.94e-05 s⁻¹
[15]
  Activity: 30.15 U/L
[16]
  Activity: 87.56 mg/dL
[17]
  Ratio: 0.41
[18]
  Ratio: 1.103
[19]
  Ratio: 0.809
[20]
  Activity: 3.57 g/dL
[21]
  Activity: 100.97 U/L
[22]
  Cmax: 4960 ng/mL
[23]
  Activity: 2.53 g/dL
[24]
  AUC(0-t) at 24 h: 1770 ng·h/mL
[25]
  Ratio: 0.806
[26]
  Ratio: 3.304
[27]
  Ratio: 1.069
[28]
  Ratio: 1.114
[29]
  Ratio: 0.347
[30]
  Activity: 51.15 mg/dL
[31]
  Activity: 75.19 mg/dL
[32]
  Ratio: 0.363
[33]
  Activity: 29.6 U/L
[34]
  Activity: 47.84 mg/dL
[35]
  Activity: 3.65 g/dL
[36]
  Activity: 2.64 g/dL
